NPY-Y2 antag – antagonists of human neuropeptide Y receptor Y2; P49146; NPY-Y2 expressing cells, antagonist mode; inhibition, % at 2.7 µM; 0.99% of 140,000 active; AID 793;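 note: 0% = vehicle with agonist challenge and 100% = reference antagonist with challenge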
NPY2 pot ag – human NPY-Y2 potentiation or agonism, primary screen; cells expressing NPY-Y2, potentiator/agonist read-out; activation, % at 3.6 µM; 0.45% of 220,000 active; in the data active = activation above about 27%;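 note: cells stimulated with NPY near EC25 plus isoproterenol at EC100; 0% = vehicle plus submaximal agonist and 100% = vehicle plus saturating agonist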
m-calpain inh – blocks pig calpain II enzyme activity | 0.37% of 220,000 active | inhibition, % at 16 µM | purified calpain II, fluorogenic peptide substrate, 30 min | AID 1236;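 active = inhibition above about 50%, limit read from the data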
NPY1 pot ag – potentiators or agonists of human neuropeptide Y receptor Y1; P25929; NPY-Y1 expressing cells, potentiator/agonist activation; activation, % at 3.6 µM; 0.37% of 220,000 active; AID 1304; in the data active = activation above about 33%, passing the limit was not always enough;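 note: cells stimulated with NPY at EC10 then isoproterenol at EC100; 0% = low agonist plus stimulus and 100% = saturating agonist plus stimulus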
Target sequence (P25929 whole entry, looked up): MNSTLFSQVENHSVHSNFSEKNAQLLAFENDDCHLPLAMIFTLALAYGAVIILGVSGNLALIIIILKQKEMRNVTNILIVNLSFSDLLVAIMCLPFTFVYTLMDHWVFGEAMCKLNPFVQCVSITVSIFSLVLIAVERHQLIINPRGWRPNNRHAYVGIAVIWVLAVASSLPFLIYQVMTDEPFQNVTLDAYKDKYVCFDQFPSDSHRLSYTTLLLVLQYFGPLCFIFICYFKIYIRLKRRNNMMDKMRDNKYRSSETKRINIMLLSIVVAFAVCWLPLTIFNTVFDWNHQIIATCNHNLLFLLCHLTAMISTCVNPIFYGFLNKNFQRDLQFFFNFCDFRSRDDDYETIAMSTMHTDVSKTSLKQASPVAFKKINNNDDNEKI
TbHK1 inh – blocks Trypanosoma brucei hexokinase 1 activity; 0.11% of 220,000 active; inhibition, % at 10 µM; AID 1430; recombinant TbHK1, G6PDH-coupled NADH A340;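 active = inhibition of 50% or more in the single-dose primary screen; inactive = inhibition below 50%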
NPY-Y1 antag – blocks the human neuropeptide Y Y1 receptor | P25929 | HEK293-CNG Y1 cells, membrane potential fluorescence; NPY at EC95, then isoproterenol | inhibition, % at 3.6 µM | 1% of 200,000 active | AID 1040;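 active = inhibition above the campaign mean inhibition of all tested compounds plus 3 SD, cut at about 20% in these data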;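 note: 0% = DMSO wells given NPY plus isoproterenol and 100% = isoproterenol alone without NPY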
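Material: Y1- and CNG-channel-expressing HEK293 cells / Probe or stimulus: NPY 25 nM then isoproterenol 1 µM plus Ro 20-1724 25 µM / Doses: 3.6 µM single dose, DMSO 0.4% / Schedule: compound incubation 1 h at room temperature, readout 45 min post-stimulation / Signal: membrane potential fluorescence / Benchmarks: isoproterenol-only wells as full block versus NPY-plus-isoproterenol wells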
NPY-Y1 ant conf – confirmation of human neuropeptide Y receptor Y1 antagonists; shares compounds with NPY-Y1 antag; HEK293-CNG NPY-Y1, membrane potential fluorescence, cAMP; NPY challenge against isoproterenol-raised cAMP; inhibition, % at 3.6 µM; 21% of 1,200 active; AID 1254; in the data active = inhibition above about 20%;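 note: 0% = vehicle with agonist plus stimulus and 100% = stimulus alone without agonist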
NPY2 antag ctr – human NPY-Y2 antagonism in NPY-Y1 counter-screen. 28% of 1,200 active. inhibition, % at 3.6 µM. shares compounds with NPY-Y1 antag. AID 1255. HEK293 NPY-Y2 CNG membrane potential fluorescence; cells given NPY, then isoproterenol;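 note: 0% = DMSO with agonist challenge and 100% = reference antagonist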
* hit, by the source's call; i = inactive; x = not tested or not shown. Hits are enriched below; roughly 2.3% of the tested compounds scored in any of these assays. Cut-off read from the data, not from the text of the source, unless noted: active = inhibition above about 17%; inactive = the rest.

SMILES	NPY-Y2 antag	NPY2 pot ag	m-calpain inh	NPY1 pot ag	TbHK1 inh	NPY-Y1 antag	NPY-Y1 ant conf	NPY2 antag ctr
COc1cc(OC)cc(C(=O)N/N=C/c2ccc(OC)c(COc3ccc(F)cc3)c2)c1	12	-80	-28	-53	-10	61*	16	31*
COc1ccc(N(C)S(=O)(=O)c2cccc(C(=O)N(C)Cc3ccc(C)o3)c2)cc1	x	-14	-13	-9	1	31*	7	16
c1ccc(-c2nc3cnccn3c2Nc2ccc3c(c2)OCCO3)cc1	12	-1	-14	-25	-17	37*	5	5
CC(C)(C)C(=O)Nc1cc2nn(-c3ccccc3)nc2cc1Cl	0	16	-24	6	0	20*	2	4
CCOc1ccc(OCCSc2nnnn2-c2ccccc2)cc1	7	-24	42	-27	26	9	x	x
Cc1oc(=O)c(NC(=O)c2cccc(Cl)c2)cc1C(=O)c1ccccc1	4	5	-39	-15	-15	12	x	x
Cc1ccc2nc(NC(=O)CNS(=O)(=O)c3ccc(Br)s3)sc2c1	13	-19	16	-42	3	20*	7	11
Cc1ccc(S(=O)(=O)N2N=C3CCCCC3C2(O)C(F)(F)F)cc1 (configuration not stated)	x	-18	26	14	8	1	x	x
COC(=O)C1=CNC=C(C(=O)OC)C1c1ccc(C(=O)OC)cc1	3	1	i	-20	-1	2	x	x
Cc1cc(Cl)c(OCCOCCN2CCCC(C)C2)c(Br)c1 (configuration not stated)	x	-28	23	-23	3	23*	5	11
CCC(C)(C(=O)NC1CCCC1)N(Cc1ccco1)C(=O)c1ccc2c(c1)OCO2 (configuration not stated)	14	-20	-42	0	30	37*	17	12
Cn1c2c(c(=O)n(C)c1=O)C(C(F)(F)F)(C(F)(F)F)N=C(CCC1CCCCC1)N2	10	-9	26	-35	25	22*	18	40*
CCCCNc1nc2ccccc2n1CC(=O)N1CCc2ccccc2C1	15	-9	-1	-33	6	23*	9	9
CC(Sc1c[nH]c2ccccc12)C(=O)O (configuration not stated)	10	-16	-7	-42	0	28*	5	4
Cc1cnc(NC(=O)c2cc3ccccc3o2)s1	x	12	-23	4	-18	-8	x	x
CCOC(=O)C(Cc1ccccc1)C(=O)Nc1cccc(C)c1 (configuration not stated)	4	8	-5	-12	-9	3	x	x
CCn1cc(/C=N\NC(=O)C2(C)CC2(Cl)Cl)c(C)n1 (configuration not stated)	0	-25	-9	-6	-1	-4	x	x
O=C(CSc1nc(-c2ccccc2)cs1)NCCN1C(=O)CSC1=O	x	-14	16	3	2	3	x	x
Cc1ccc(C)c(SCc2noc(C(=O)NCC3CCCO3)c2C(=O)O)c1 (configuration not stated)	10	-20	-54	-26	-3	21*	22*	13
COc1ccc(NC(=O)C(NC(C)=O)C(=O)NCc2ccccc2)cc1 (configuration not stated)	1	-5	9	2	7	0	x	x
Cc1[nH]c2ccccc2c1C(=O)C(=O)NCCc1ccc(S(N)(=O)=O)cc1	3	3	-12	-1	12	4	x	x
O=[N+]([O-])c1ccc2c(c1)N([O-])C1(CCCCC1)[N+]2=O	x	-9	-30	-7	-6	x	x	x
CCC1(CC)Cc2ccccc2C(C2=C(O)CC(C)(C)CC2=O)=N1	3	6	16	20	-14	8	x	x
Cc1ccc(/C=C(\CCC(=O)O)c2nc3ccccc3s2)cc1[N+](=O)[O-]	15	-26	-4	-22	-7	18	x	x
COC(=O)c1cc(-c2ccc(OC)cc2)on1	x	-18	-25	-56	0	13	x	x
SMILES	NPY-Y2 antag	NPY2 pot ag	m-calpain inh	NPY1 pot ag	TbHK1 inh	NPY-Y1 antag	NPY-Y1 ant conf	NPY2 antag ctr
Cc1c(N2C(=O)CSC2=S)c(=O)n(-c2ccccc2)n1C	x	0	-12	2	1	26*	0	2
C[C@]12CCC3c4ccc(OCC(=O)O)cc4CCC3C1CCC2=O (some centres not stated)	x	5	0	-3	5	x	x	x
CCN1/C(=C/c2sc(-c3ccccc3C)c[n+]2C)Sc2ccccc21	x	21	-17	-10	6	40*	28*	15
COC(=O)c1ccc(-c2noc(CN3CCCCC3c3nccn3C)n2)cc1 (configuration not stated)	x	-1	-9	-5	-7	33*	9	12
COc1cc(C(C(=O)NC2CCCCC2)N(C(=O)Cc2c[nH]c3ccccc23)c2ccccc2C)cc(OC)c1OC (configuration not stated)	4	-1	-68	-13	0	-2	x	x
COc1cc2cc(C(=O)O)n(C)c2c(OC)c1OC	8	3	-37	-12	0	25*	4	3
CC(=O)Nc1ccccc1OCc1cnc(Cl)s1	x	12	12	-6	-1	-7	x	x
COc1ccc2c(c1)c(=O)c(C(=O)c1ccccc1)cn2Cc1ccc(C)cc1	10	-17	-2	-48	-12	12	x	x
COC(=O)c1ccc(C(C(=O)NC2CCCCC2)N(Cc2ccccc2)C(=O)Cc2cccs2)cc1 (configuration not stated)	6	3	10	0	37	-2	x	x
CCOc1ccccc1-c1nc(C(N)=O)c2[nH]c(=O)n(-c3cccc(C)c3)c2n1	17	-5	-18	4	25	24*	13	6
CCCCCCCCNC(=S)NCCN1CCCCC1	x	1	27	-8	6	-1	x	x
CCC(=O)N(CCC(Cc1ccccc1)c1ccco1)Cc1ccco1 (configuration not stated)	x	-15	30	-24	5	42*	13	7
CCCCNC(=O)c1onc(CSc2ccc(Cl)cc2)c1C(=O)O	17	-47	-44	-34	-1	21*	23*	12
CCOc1ccc(N=C(NN)c2ccc3ccccc3n2)cc1	11	-20	-12	-40	-2	24*	4	8
CCOC(=O)C1(Cc2ccccc2)CCN(Cc2ccc3c(c2)OCCO3)CC1	x	-14	27	-10	13	10	x	x
CCCn1c(NC(=O)c2ccc(Cl)c(S(=O)(=O)N3CCCC3)c2)nc2ccccc21	11	-38	-70	-74	-10	22*	13	22*
COc1ccc(CNC(=S)NC(C)CCc2ccccc2)cc1 (configuration not stated)	x	2	10	-14	0	7	x	x
